Here are results for 37 variants from the RNAGym collection of RNA variant scans (doi:10.1126/science.aae0568).

The chains are these.
B1: tRNA (parent)
chain: GUUCCGUUGGCGUAAUGGUAACGCGUCUCCCUCCUAAGGAGAAGACUGCGGGUUCGAGUCCCGUACGGAACG

Fewer inactive variants are shown than the library holds.

Variants of B1 are the subject of the data set. Put plainly: yeast fitness relative to wild type (ratio to wild type); higher = fitter; tRNA-Arg(CCU), competitive growth, 37 C, YPD. Put shortly: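 Start and end populations of a pooled competition were compared by 100-nucleotide paired-end sequencing of gene amplicons. The Saccharomyces cerevisiae strains carried tRNA-Arg(CCU) gene variants at the native genomic locus, synthesised with a 3% per-site mutation rate at 69 sites, and competed in YPD at 37°C for 24 hours in six parallel replicates. Darwinian fitness relative to wild type was based on the change in genotype frequencies. Genotypes required ≥ 100 starting reads, and estimates < 0.5 were set to 0.5.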
With GUUCCGUUGGCGUAAUGGUAACGCGUCUCCCUCCUAUGGAGAAGACCGCGCGUUCGAGUCCCCUACGGAACG [A37U U47C G51C G63C], the yeast fitness is 0.507.

On to GUUCCGUUGGCGUAAUGGUAACGCGUCUCCCUCCUAUGGAGAACACUGCGGGUUCGAGUCCCGUACGGAACG [A37U G44C], for which the yeast fitness worked out at 0.784.

Regarding GUUCCGUUGGCGUAAUGGUAACGCGUCUCCCUCCUAUGGAGAAAACUGCGGGUUCGAGUCCCGUACGGAACG [A37U G44A], the yeast fitness worked out at 0.602.

Consider GUUCCGUUGGCGUAAUGGUAACGCGUCUCCCUCCUAUGGAGAAGACUGCGGGUUCGAGUCUCGUACGGAGCG [A37U C61U A70G], for which the yeast fitness was found to be 0.572.

For the variant GUUCCGUUGGCGUAAUGGUAACGCGUCUCCCUCCUAUGGAGAAGACUGCCGGUUCGAGUCCCGUAUGGAACG [A37U G50C C66U], the yeast fitness worked out at 0.593.

In the case of GUUCCGUUGGCGUAAUGGUAACGCGUCUCCCUCCUAUGGAGAAGACUGCGGGGUCGAGUCCCGUACGGAACG [A37U U53G], the yeast fitness amounted to 0.538.

For the variant GUUCCGUUGGCGUAAUGGUAACGCGUCUCCCUCCUAUGGAGAAGACUGCGGGUUUGAGUCCCGUACGGAACG [A37U C55U], the yeast fitness was found to be 0.594.

Consider GUUCCGUUGGCGUAAUGGUAACGCGUCUCCCUCCUAUGGAGAAGACUGCGGGUUGGAGUCCCGUACGGAACG [A37U C55G], for which the yeast fitness came out at 0.609.

For the variant GUUCCGUUGGCGUAAUGGUAACGCGUCUCCCUCCUAUGGAGAAGACUGCGGGUUAGAGUCCCGUACGGAACG [A37U C55A], the yeast fitness is not above 0.5.

For the variant GUUCCGUUGGCGUAAUGGUAACGCGUCUCCCUCCUAUGGAGAAGACUGCGGGUUAGAGUUCCGUACGGAACG [A37U C55A C60U], the yeast fitness is not above 0.5.

In the case of GUUCCGUUGGCGUAAUGGUAACGCGUCUCCCUCCUAUGGAGAAGACUGCGGGUUCGAGUCCUGUACAGAACG [A37U C62U G67A], the yeast fitness was not above 0.5.

For the variant GUUCCGUUGGCGUAAUGGUAACGCGUCUCCCUCCUAUGGAGAAGACUGCGGGUUCGAGUGCCGUACGGAACG [A37U C60G], the yeast fitness was 0.516.

For the variant GUUCCGUUGGCGUAAUGGUAACGCGUCUCCCUCCUAUGGAGAAGACUGCGGGUUCGAGUUCCGUACGGAACG [A37U C60U], the yeast fitness is 0.519.

For GUUCCGUUGGCGUAAUGGUAACGCGUCUCCCUCCUAUGGAGAAGACUGCGAGUUCGAGUCCCGUACGGAACG [A37U G51A], the yeast fitness worked out at 0.57.

For GUUCCGUUGGCGUAAUGGUAACGCGUCUCCCUCCUAUGGAGAAGAUUGCGGGUUCGAGUCCCGUACGGAACG [A37U C46U], the yeast fitness turned out to be 0.821.

Consider GUUCCGUUGGCGUAAUGGUAACGCGUCUCCCUCCUAUGGAGAUGACUGCGGGUUCGUGUCCCGUAAGGAACG [A37U A43U A57U C66A], for which the yeast fitness was not above 0.5.

For GUUCCGUUGGCGUAAUGGUAACGCGUCUCCCUCCUAUGGAGAGGACUGCGGGUUCGAGUCCCAUACCGAGCG [A37U A43G G63A G67C A70G], the yeast fitness is 0.802.

As for GUUCCGUUGGCGUAAUGGUAACGCGUCUCCCUCCUAUGGAGAAAACUGUGGGUUCGCGUCGCGUACGGAACG [A37U G44A C49U A57C C61G], the yeast fitness was not above 0.5.

Consider GUUCCGUUGGCGUAAUGGUAACGCGUCUCCCUCCUAUGGAGAAAACUGCGGGUACGAGUCCGGUAGGGGACG [A37U G44A U54A C62G C66G A69G], for which the yeast fitness is not above 0.5.

For GUUCCGUUGGCGUAAUGGUAACGCGUCUCCCUCCUAUGGAGAAGACUGCGAGUUCGAGUCCCGUAGGGAACG [A37U G51A C66G], the yeast fitness was not above 0.5.

Consider GUUCCGUUGGCGUAAUGGUAACGCGUCUCCCUCCUAUGGAGAAGACUGCGGGUUCGAGUCCCGUACGGUACG [A37U A69U], for which the yeast fitness was 0.723.

Take GUUCCGUUGGCGUAAUGGUAACGCGUCUCCCUCCUAUGGAGAAGACUGCGGGUUCGAGUCCCGUACGGCACG [A37U A69C]: the yeast fitness is 0.796.

With GUUCCGUUGGCGUAAUGGUAACGCGUCUCCCUCCUAUGGAGAAGACUGCGGGGUCGAGUCCCGUUCGGAACG [A37U U53G A65U], the yeast fitness was not above 0.5.

As to GUUCCGUUGGCGUAAUGGUAACGCGUCUCCCUCCUAUGGAGAAGACUGCGGGUUCGAGUCCUGUACGGAACG [A37U C62U], the yeast fitness stood at 0.859.

With GUUCCGUUGGCGUAAUGGUAACGCGUCUCCCUCCUAUGGAGAAGCCUGCGGCUUCGAGUCCCGUACGGAACG [A37U A45C G52C], the yeast fitness is not above 0.5.

As for GUUCCGUUGGCGUAAUGGUAACGCGUCUCCCUCCUAUGGAGAAGACUGCGGGUUCGAGUCCCGUACGGACCG [A37U A70C], the yeast fitness was 0.917.

Take GUUCCGUUGGCGUAAUGGUAACGCGUCUCCCUCCUAUGGAGAAGACUGCGGGUUCGAGUCCCGUACGGAGCG [A37U A70G]: the yeast fitness came out at 0.72.

On to GUUCCGUUGGCGUAAUGGUAACGCGUCUCCCUCCUAUGGAGAUGACUCCGGGUUCGAGUCCCGUACGGAACG [A37U A43U G48C], for which the yeast fitness worked out at 0.514.

Regarding GUUCCGUUGGCGUAAUGGUAACGCGUCUCCCUCCUAUGGAGAAGACUGCGGGUUCGAGUCCCGUUGGGAACG [A37U A65U C66G], the yeast fitness is not above 0.5.

In the case of GUUCCGUUGGCGUAAUGGUAACGCGUCUCCCUCCUAUGGAGAAGACUGCGGGUUCGCGUCCCGUACGGUCCG [A37U A57C A69U A70C], the yeast fitness came to 0.775.

With GUUCCGUUGGCGUAAUGGUAACGCGUCUCCCUCCUAUGGAGAAGACUGCCGGUUCGAGUCCCGUACAGAACG [A37U G50C G67A], the yeast fitness is not above 0.5.

Consider GUUCCGUUGGCGUAAUGGUAACGCGUCUCCCUCCUAUGGAGAAGACCGCGGGGUCGAGUCCUGUACGGAACG [A37U U47C U53G C62U], for which the yeast fitness was not above 0.5.

Turning to GUUCCGUUGGCGUAAUGGUAACGCGUCUCCCUCCUAUGGAGAAGACUGCAGGUUCGAGUCCCGUACGGAACG [A37U G50A], the yeast fitness came out at 0.804.

Take GUUCCGUUGGCGUAAUGGUAACGCGUCUCCCUCCUAUGGAGAAGACUGCGGGUUCGAGUCCCGUUCGGAACG [A37U A65U]: the yeast fitness turned out to be 0.665.

In the case of GUUCCGUUGGCGUAAUGGUAACGCGUCUCCCUCCUAUGGAGAAGACGGCGGGUUCGCGUCCCGUACGGAACG [A37U U47G A57C], the yeast fitness was not above 0.5.

In the case of GUUCCGUUGGCGUAAUGGUAACGCGUCUCCCUCCUAUGGAGAAGACUGCGGGUUCCUGUCCCGUACGGAACG [A37U G56C A57U], the yeast fitness is not above 0.5.

In the case of GUUCCGUUGGCGUAAUGGUAACGCGUCUCCCUCCUAUAGAGAAGACUGCGGGUUCGAGACCCGUACGGAACG [A37U G38A U59A], the yeast fitness was not above 0.5.
